In ChEMBL document CHEMBL1146717, “Investigation of novel fumagillin analogues as angiogenesis inhibitors” (Bioorg Med Chem Lett, 2004) one finds EC50, Activity and IC50 data, which are given here for 7 compounds.

The structures appear in SMILES notation.

Experiment [1] has as its system HUVEC. Nature of the experiment: Tested for inhibition of the human umbilical vein endothelial cell (HUVEC) proliferation.
The subject of experiment [2] is HUVEC. In words: Percent stability determined after 0 hr in HUVEC culture medium; Expressed as % remaining. Type of experiment: functional, Homo sapiens.
The test system of experiment [3] is HUVEC. In words: Percent stability determined after 0 hr in HUVEC lysate; Expressed as % remaining. It is filed as functional, Homo sapiens. In a few lines: (§1)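 Compound (1 mM) was incubated in HUVEC lysate at 37 °C and sampled at 0, 4 and 20 h. Results are expressed as % of compound remaining, with an estimated measurement error of 10–15%.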
In experiment [4] the test system is HUVEC. Nature of the experiment: Percent stability determined after 20 hr in HUVEC culture medium; Expressed as % remaining. It is filed as functional, Homo sapiens.
In experiment [5] the test system is HUVEC. Nature of the experiment: Percent stability determined after 20 hr in HUVEC lysate; Expressed as % remaining. Type of experiment: functional, Homo sapiens. In a few lines: as §1
Experiment [6] has as its system HUVEC. Nature of the experiment: Percent stability determined after 4 hr in HUVEC culture medium; Expressed as % remaining. It is filed as functional, Homo sapiens.
The subject of experiment [7] is HUVEC. In words: Percent stability determined after 4 hr in HUVEC lysate; Expressed as % remaining. It is filed as functional, Homo sapiens. In a few lines:
as §1

Experiment [8] relates to HUVEC. Nature of the experiment: Percent remained in HUVEC lysate after 0.5 hr in presence of epoxide hydrolase (EH) along with inhibitor (Compound used as hydrolysate); Expressed as % remaining. Type of experiment: functional, Homo sapiens. The essentials: (§2)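 Epoxide hydrolase (1 mg/mL protein, final) was co-incubated at 37 °C with the compound (2 mM) plus cyclohexene oxide (50 mM) as EH inhibitor. Substrate remaining and hydrolysate were quantified at 3 min, 0.5 h and 2 h as % values, with an estimated error of 10–15%.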

For experiment [9], the system named is HUVEC. In words: Percent remained in HUVEC lysate after 0.5 hr in presence of epoxide hydrolase (EH) along with inhibitor (Control = 92) (Compound used as substrate); Expressed as % remaining. It is filed as functional, Homo sapiens. In a few lines: as §2
Experiment [10] has as its system HUVEC. Nature of the experiment: Percent remained in HUVEC lysate after 2 hr in presence of epoxide hydrolase (EH) (Compound used as hydrolysate); Expressed as % remaining. Type of experiment: functional, Homo sapiens. In a few lines: (§3)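 Each compound at 2 mM incubated at 37 °C with epoxide hydrolase (1 mg/mL protein, final), alongside a no-enzyme control. Substrate remaining and hydrolysate formed were quantified at 3 min, 0.5 h and 2 h as % values. Estimated measurement error is 10–15%.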

For experiment [11], the system named is HUVEC. Nature of the experiment: Percent remained in HUVEC lysate after 2 hr in presence of epoxide hydrolase (EH) along with inhibitor (Compound used as hydrolysate); Expressed as % remaining. It is filed as functional, Homo sapiens. In a few lines:
as §2

Experiment [12] relates to HUVEC. In words: Percent stability after 4 hr in HUVEC lysate; Expressed as % remaining. Type of experiment: functional, Homo sapiens. The essentials:
as §1

For experiment [13], the system named is HUVEC. In words: Percent stability after 20 hr in HUVEC culture medium; expressed as % remaining. It is filed as functional, Homo sapiens.
The subject of experiment [14] is HUVEC. In words: Percent stability after 4 hr in HUVEC culture medium; expressed as % remaining. It is filed as functional, Homo sapiens.
Experiment [15] deals with HUVEC. Nature of the experiment: Percent remained in HUVEC lysate after 2 hr in presence of epoxide hydrolase (EH) along with inhibitor (Control = 90) (Compound used as substrate); Expressed as % remaining. Type of experiment: functional, Homo sapiens. The essentials:
as §2

Experiment [16] concerns HUVEC. Nature of the experiment: Percent remained in HUVEC lysate after 3 min in presence of epoxide hydrolase (EH) (Control = 100) (Compound used as substrate); Expressed as % remaining. Type of experiment: functional, Homo sapiens. The essentials: as §3
For experiment [17], the system named is HUVEC. Nature of the experiment: Percent remained in HUVEC lysate after 3 min in presence of epoxide hydrolase (EH) along with inhibitor (Control = 100) (Compound used as substrate); Expressed as % remaining. Type of experiment: functional, Homo sapiens. The essentials: as §2
For experiment [18], the system named is HUVEC. Nature of the experiment: Percent remained in HUVEC lysate after 3 min in presence of epoxide hydrolase (EH) used as hydrolysate; Expressed as % remaining. It is filed as functional, Homo sapiens. The essentials:
as §3

In experiment [19] the test system is HUVEC. In words: Percent stability determined after 20 hr in HUVEC lysate; expressed as % remaining. Type of experiment: functional, Homo sapiens. In a few lines: as §1
For experiment [20], the system named is HUVEC. Nature of the experiment: Percent stability after 0 hr in HUVEC culture medium; expressed as % remaining. It is filed as functional, Homo sapiens.
The test system of experiment [21] is HUVEC. Nature of the experiment: Percent remained in HUVEC lysate after 0.5 hr in presence of epoxide hydrolase (EH) (Compound used as hydrolysate); Expressed as % remaining. Type of experiment: functional, Homo sapiens. The essentials:
as §3

Experiment [22] has as its system HUVEC. Nature of the experiment: Percent stability determined after 0 hr in HUVEC lysate; expressed as % remaining. Type of experiment: functional, Homo sapiens. The essentials: as §1
Experiment [23] has as its target Methionine aminopeptidase 2 (Homo sapiens, UniProt P50579). In words: Inhibitory activity against Methionine aminopeptidase 2.
For experiment [24], the system named is HUVEC. In words: Percent remained in HUVEC lysate after 0.5 hr in presence of epoxide hydrolase (EH) along with inhibitor (Control = 103) (Compound used as substrate); Expressed as % remaining. Type of experiment: functional, Homo sapiens. The essentials:
as §2

Experiment [25] relates to HUVEC. Nature of the experiment: Percent remained in HUVEC lysate after 2 hr in presence of epoxide hydrolase (EH) along with inhibitor (Control = 106) used as substrate; Expressed as % remaining. It is filed as functional, Homo sapiens. In a few lines:
as §2

In experiment [26] the test system is HUVEC. Nature of the experiment: Percent remained in HUVEC lysate after 3 min in presence of epoxide hydrolase (EH) (Compound used as hydrolysate); Expressed as % remaining. Type of experiment: functional, Homo sapiens. The essentials:
as §3

For experiment [27], the system named is HUVEC. In words: Percent remained in HUVEC lysate after 2 hr in presence of epoxide hydrolase (EH) (Control = 100) (Compound used as substrate); Expressed as % remaining. Type of experiment: functional, Homo sapiens. In a few lines:
as §3

The subject of experiment [28] is HUVEC. In words: Percent remained in HUVEC lysate after 2 hr in presence of epoxide hydrolase (EH) along with inhibitor (Control = 103) (Compound used as substrate); Expressed as % remaining. It is filed as functional, Homo sapiens. In a few lines: as §2
Experiment [29] relates to HUVEC. Nature of the experiment: Percent remained in HUVEC lysate after 0.5 hr in presence of epoxide hydrolase (EH) (Control = 103) (Compound used as substrate); Expressed as % remaining. It is filed as functional, Homo sapiens. The essentials: as §3

Sequence of Methionine aminopeptidase 2 (P50579 whole entry): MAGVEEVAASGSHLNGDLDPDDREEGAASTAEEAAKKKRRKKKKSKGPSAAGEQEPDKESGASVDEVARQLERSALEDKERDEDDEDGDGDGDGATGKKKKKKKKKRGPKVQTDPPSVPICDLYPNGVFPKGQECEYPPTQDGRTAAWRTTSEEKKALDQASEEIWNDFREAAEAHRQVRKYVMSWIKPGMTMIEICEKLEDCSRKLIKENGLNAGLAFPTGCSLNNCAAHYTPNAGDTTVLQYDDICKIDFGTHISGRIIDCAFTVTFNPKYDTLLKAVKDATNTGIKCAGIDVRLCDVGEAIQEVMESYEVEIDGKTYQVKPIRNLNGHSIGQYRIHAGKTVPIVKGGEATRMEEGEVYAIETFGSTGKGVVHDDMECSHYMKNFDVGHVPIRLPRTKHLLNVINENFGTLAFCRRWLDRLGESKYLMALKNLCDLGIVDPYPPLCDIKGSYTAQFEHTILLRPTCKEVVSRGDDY

One may read the EC50 as the concentration at which the effect is half-maximal. A lower EC50 goes with greater potency. With `CO[C@@H]1[C@H](OC(C)=O)CC[C@]2(CO2)[C@H]1/C(C)=N/OCc1ccccc1`, the response with HUVEC [1] was half-maximal at 450 nM (EC50).
`CCN1CCN(C(=O)O[C@@H]2CC[C@]3(CO3)[C@@H]([C@@]3(C)O[C@@H]3CC=C(C)C)[C@@H]2OC)CC1`: the Activity with HUVEC [2] is 100%; in the experiment with HUVEC [3] it was 100%; with HUVEC [4], 75%; in the experiment on HUVEC [5] it was 76%; in the experiment on HUVEC [6] it was 95%; in the experiment on HUVEC [7], 91%.
For the compound `CO[C@@H]1[C@H](OC(N)=O)CC[C@]2(CO2)[C@H]1/C(C)=C/CC=C(C)C`, the Activity is 21% in the experiment with HUVEC [8]; 75% with HUVEC [9]; 100% with HUVEC [10]; 87% in the experiment with HUVEC [11]; 36% in the experiment on HUVEC [12]; 68% in the experiment on HUVEC [13]. Besides, the Activity in the experiment on HUVEC [14] came out at 76%; in the experiment on HUVEC [15], 5%; with HUVEC [16] it was 18%; in the experiment with HUVEC [17], 108%; with HUVEC [18], 77%; with HUVEC [19], 1%. Besides, the Activity is given as 100% in the experiment on HUVEC [20], 79% in the experiment on HUVEC [21] and 100% in the experiment on HUVEC [22]. In the experiment with HUVEC [1], this compound returned a concentration for a half-maximal effect (EC50) of 490 nM.
By IC50 is commonly meant the concentration at which inhibition is half-maximal. Read a high IC50 as weaker potency. For `CO[C@@H]1[C@H](OC(=O)/C=C/C=C/C=C/C=C/C(=O)O)CC[C@]2(CO2)[C@H]1[C@@]1(C)O[C@@H]1CC=C(C)C` [FUMAGILLIN], the EC50 in the experiment on HUVEC [1] came to 0.82 nM. In addition, the IC50 in experiment [23] was determined as 0.63 nM.
In the case of `CO[C@@H]1[C@H](OC(N)=O)CC[C@]2(CO2)[C@H]1[C@@]1(C)O[C@@H]1CC=C(C)C`, the Activity with HUVEC [24] came to 109%; in the experiment with HUVEC [10], 100%; in the experiment on HUVEC [25], 107%; in the experiment on HUVEC [26], 22%; in the experiment on HUVEC [16], 84%; in the experiment on HUVEC [17], 98%. Moreover, the Activity in the experiment with HUVEC [21] is given as 103%. The same compound showed an EC50 in the experiment with HUVEC [1] of 0.65 nM.
In the experiment with HUVEC [1], `CO[C@@H]1[C@H](OC(C)=O)CC[C@]2(CO2)[C@H]1[C@@]1(C)O[C@@H]1CC=C(C)C` registered an EC50 of 3 nM.
As to `CO[C@@H]1[C@H](OC(N)=O)CC[C@]2(CO2)[C@H]1/C(C)=N/OCc1ccccc1`, the Activity in the experiment on HUVEC [8] came to 15%; in the experiment with HUVEC [24] it was 95%; in the experiment with HUVEC [10], 100%; with HUVEC [27], 1%; in the experiment with HUVEC [11] it was 60%; in the experiment with HUVEC [28], 60%. Also, the Activity with HUVEC [12] is 20%; in the experiment on HUVEC [13], 69%; with HUVEC [14] it was 90%; in the experiment on HUVEC [26], 93%; in the experiment on HUVEC [16], 10%; with HUVEC [17], 106%. The Activity with HUVEC [19] amounted to 3%; in the experiment with HUVEC [20] it was 100%; with HUVEC [21], 95%; in the experiment with HUVEC [29] it was 2%; with HUVEC [22] it was 100%. In addition, the concentration giving a half-maximal response (EC50) in the experiment with HUVEC [1] turned out to be 88 nM.
